Measurements as given in ChEMBL document CHEMBL1124369, “Pyrido[3,4-e]-1,2,4-triazines and related heterocycles as potential antifungal agents” (1989).
Converted amounts (≈) assume the structure as drawn.

Experiments:
[1] = tested on: Aspergillus niger; experiment: Antifungal activity against Aspergillus niger; Range is 16-32; format: functional
Outline: (§1)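 Agar dilution MIC. Twofold serial drug dilutions in yeast nitrogen base medium with 1% dextrose, 0.15% asparagine and 1.5% agar. Agar surfaces inoculated using a Steers multiple inocula replicator, then incubated at 35 °C for 24-48 h. MIC was recorded as the lowest concentration inhibiting visible growth. Amphotericin B, miconazole and nystatin served as controls.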

[2] = tested on: Kluyveromyces marxianus; experiment: Antifungal activity against Candida pseudotropicalis; format: functional; outline: as §1
[3] = tested on: Candida albicans; experiment: Antifungal activity against Candida albicans; format: functional; outline: as §1
[4] = tested on: Candida parapsilosis; experiment: Antifungal activity against Candida parapsilosis; format: functional; conditions: Lodderomyces parapsilosis; outline: as §1
[5] = tested on: Candida tropicalis; experiment: Antifungal activity against Candida tropicalis; format: functional; outline: as §1
[6] = tested on: Trichophyton benhamiae; experiment: Antifungal activity against Trichophyton mentagrophytes; format: functional, trychophyton mentagrophytes; outline: as §1
[7] = tested on: Trichophyton rubrum; experiment: Antifungal activity against Trichophyton rubrum; format: functional; outline: as §1
[8] = tested on: Aspergillus niger; experiment: Antifungal activity against Aspergillus niger; format: functional; outline: as §1
[9] = tested on: Candida albicans; experiment: Antifungal activity against Candida stellatoidea; format: functional; outline: as §1
[10] = tested on: Diutina rugosa; experiment: Antifungal activity against Candida rugosa; format: functional; outline: as §1
[11] = tested on: Aspergillus niger; experiment: Antifungal activity against Aspergillus niger; Range is 64-128; format: functional; outline: as §1
[12] = tested on: Mucor fragilis; experiment: Antifungal activity against Mucor fragilis; format: functional; outline: as §1
[13] = tested on: Kluyveromyces marxianus; experiment: Antifungal activity against Candida pseudotropicalis; Range is 8-16; format: functional; outline: as §1
[14] = tested on: Candida tropicalis; experiment: Antifungal activity against Candida tropicalis; Range is 8-16; format: functional; outline: as §1
[15] = tested on: Trichophyton rubrum; experiment: Antifungal activity against Trichophyton rubrum; Range is 2-4; format: functional; outline: as §1
[16] = tested on: Trichophyton benhamiae; experiment: Antifungal activity against Trichophyton mentagrophytes; Range is 32-64; format: functional, trychophyton mentagrophytes; outline: as §1
[17] = tested on: Trichophyton rubrum; experiment: Antifungal activity against Trichophyton rubrum; Range is 32-64; format: functional; outline: as §1
[18] = tested on: Candida albicans; experiment: Antifungal activity against Candida albicans; Range is 8-16; format: functional; outline: as §1
[19] = tested on: Candida tropicalis; experiment: Antifungal activity against Candida tropicalis; Range is 8-32; format: functional; outline: as §1
[20] = tested on: Trichophyton rubrum; experiment: Antifungal activity against Trichophyton rubrum; Range is 1-2; format: functional; outline: as §1

MIC [1]	MIC [2]	MIC [3]	MIC [4]	MIC [5]	MIC [6]	MIC [7]	MIC [8]	MIC [9]	MIC [10]	MIC [11]	MIC [12]	MIC [13]	MIC [14]	MIC [15]	MIC [16]	MIC [17]	MIC [18]	MIC [19]	MIC [20]	SMILES
16 µg/mL (≈ 81.5 µM)	32 µg/mL (≈ 163 µM)	32 µg/mL (≈ 163 µM)	32 µg/mL (≈ 163 µM)	32 µg/mL (≈ 163 µM)	32 µg/mL (≈ 163 µM)	32 µg/mL (≈ 163 µM)														Cc1nnc2c(cnc3ccccc32)n1
	128 µg/mL (≈ 618 µM)	64 µg/mL (≈ 309 µM)		128 µg/mL (≈ 618 µM)		64 µg/mL (≈ 309 µM)	128 µg/mL (≈ 618 µM)	128 µg/mL (≈ 618 µM)	128 µg/mL (≈ 618 µM)											c1ccc(-c2nnc3ccccc3n2)cc1
	128 µg/mL (≈ 636 µM)	64 µg/mL (≈ 318 µM)		128 µg/mL (≈ 636 µM)				16 µg/mL (≈ 79.5 µM)	16 µg/mL (≈ 79.5 µM)	64 µg/mL (≈ 318 µM)	64 µg/mL (≈ 318 µM)									CN(C)/C=C/c1nnc2ccncc2n1
16 µg/mL (≈ 76.8 µM)		16 µg/mL (≈ 76.8 µM)	16 µg/mL (≈ 76.8 µM)		8 µg/mL (≈ 38.4 µM)			16 µg/mL (≈ 76.8 µM)	32 µg/mL (≈ 154 µM)		> 128 µg/mL	8 µg/mL (≈ 38.4 µM)	8 µg/mL (≈ 38.4 µM)	2 µg/mL (≈ 9.61 µM)						c1ccc(-c2nnc3ccncc3n2)cc1
	8 µg/mL (≈ 30.7 µM)	8 µg/mL (≈ 30.7 µM)		8 µg/mL (≈ 30.7 µM)			32 µg/mL (≈ 123 µM)	32 µg/mL (≈ 123 µM)	32 µg/mL (≈ 123 µM)		32 µg/mL (≈ 123 µM)									c1ccc2nc(-c3nnc4ccncc4n3)cnc2c1
	128 µg/mL (≈ 633 µM)	128 µg/mL (≈ 633 µM)	128 µg/mL (≈ 633 µM)	128 µg/mL (≈ 633 µM)			128 µg/mL (≈ 633 µM)								32 µg/mL (≈ 158 µM)	32 µg/mL (≈ 158 µM)				c1cc2c(cn1)NC1(CCCCC1)N=N2
16 µg/mL (≈ 85.9 µM)	16 µg/mL (≈ 85.9 µM)			32 µg/mL (≈ 172 µM)				32 µg/mL (≈ 172 µM)	32 µg/mL (≈ 172 µM)		16 µg/mL (≈ 85.9 µM)						8 µg/mL (≈ 43 µM)			c1cc2nnc(C3CCC3)nc2cn1
			128 µg/mL (≈ 799 µM)		8 µg/mL (≈ 49.9 µM)	8 µg/mL (≈ 49.9 µM)	64 µg/mL (≈ 400 µM)					8 µg/mL (≈ 49.9 µM)					8 µg/mL (≈ 49.9 µM)	8 µg/mL (≈ 49.9 µM)		Cc1nnc2ccnc(C)c2n1
16 µg/mL (≈ 70.7 µM)	8 µg/mL (≈ 35.4 µM)	16 µg/mL (≈ 70.7 µM)	16 µg/mL (≈ 70.7 µM)		4 µg/mL (≈ 17.7 µM)			32 µg/mL (≈ 141 µM)	16 µg/mL (≈ 70.7 µM)		16 µg/mL (≈ 70.7 µM)		8 µg/mL (≈ 35.4 µM)						1 µg/mL (≈ 4.42 µM)	Fc1cccc(-c2nnc3ccncc3n2)c1
